Results published in paper PMC9366314 (Acta Pharmaceutica Sinica. B, 2022).

How the values were obtained:
[1] = test system: phosphorylated YAP; assay: Western blot of phosphorylated YAP in MP41 xenograft tumor tissues; format: in vivo, mice; details: testing dose
How it was run: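 Nude BALB/c nu/nu mice (18–22 g, 6–8 weeks) bearing MP41 xenografts were randomised (n = 6/group) and dosed ip daily for 21 days (5, 15 or 30 mg/kg/day arms). Tumours were taken on Day 22 and lysed in RIPA with phosphatase and protease inhibitors. Lysates were spun at 15,000 rpm, 4 °C for 15 min, protein quantified by BCA, run on 8–12% SDS-PAGE, transferred to PVDF, blocked in 5% BSA and detected by ECL.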

[2] = test system: 92.1 cells; assay: Cell cycle analysis by flow cytometry, 92.1; format: cell-based
[3] = test system: MP41 cells (GNA11 Q209L mutation); assay: Cell proliferation inhibition assay; format: cell-based; details: MP41, 72 h, read-out: Antiproliferation (IC50, μmol/L) MP41
How it was run: (§1)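 Uveal melanoma cells were grown in RPMI-1640 with 10% FBS at 37 °C, 5% CO2. They were resuspended at 3 × 10^3 cells/mL, seeded and left overnight. Cells were exposed to a concentration series of test compound for 72 h. CCK-8 was added for 2–4 h and absorbance read at 450 nm. IC50 values were fitted from the curves and reported as mean ± SEM, n = 3.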

[4] = test system: CHO-M1 cells; assay: Cytotoxicity on CHO-M1 cells; format: cell-based; details: CCK-8
[5] = test system: MP41 cells; assay: Apoptosis assay by flow cytometry; format: cell-based; details: 48 h
How it was run: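 MP41 cells were seeded at 3 × 10^5 cells/well, left overnight, then exposed to test compound for 48 h. Washed cells were stained with Annexin V-FITC for 15 min, then with PI for 5 min. Samples were analysed by flow cytometry. Data are mean ± SEM, n = 3.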

[6] = test system: 92.1 cells (GNAQ Q209L mutation); assay: Cell proliferation inhibition assay; format: cell-based; details: 72 h, read-out: Antiproliferation (IC50, μmol/L) 92.1
How it was run: as §1

SMILES: CN1CCC[C@H]1CN1CCn2cc(-c3ccccc3)nc2[C@@H]1CC1CCCCC1 [GQ262]
- Phosphorylated YAP expression in tumor tissues [1]: increased the accumulation of phosphorylated YAP
- Cellular proportion in G0/G1 phase ([2]; 10 μmol/L): 77.1%
- Cellular proportion in G0/G1 phase ([2]; 20 μmol/L): 83.5%
- IC50 [3]: 5.1 ± 0.6 µmol/L
- Cell viability of CHO-M1 cells, 2 h ([4]; 2 h, 10 and 20 μmol/L): did not impact the cell viability
- Cell viability of CHO-M1 cells, 24 h ([4]; 24 h, up to 20 μmol/L): did not impact the cell viability
- Cell apoptosis ([5]; 3 μmol/L): 11.5%
- Cell apoptosis ([5]; 10 μmol/L): 16.0%
- IC50 [6]: 10.4 ± 0.1 µmol/L
